Values joined by “and” are separate entries in the source; they are usually repeats but may differ in a detail not shown here. Equal values may be shown once. Values belong to the molecule of their own block, whether it stands above or below them.
Tests used:
[1] = target: T1, Muscarinic acetylcholine receptor M2 (Sus scrofa, UniProt P06199); assay: Reduction of dissociation rate of [3H]N-methylscopolamine ([3H]NMS) from muscarinic acetylcholine receptor M2 of pig heart
T1 sequence (P06199 whole entry): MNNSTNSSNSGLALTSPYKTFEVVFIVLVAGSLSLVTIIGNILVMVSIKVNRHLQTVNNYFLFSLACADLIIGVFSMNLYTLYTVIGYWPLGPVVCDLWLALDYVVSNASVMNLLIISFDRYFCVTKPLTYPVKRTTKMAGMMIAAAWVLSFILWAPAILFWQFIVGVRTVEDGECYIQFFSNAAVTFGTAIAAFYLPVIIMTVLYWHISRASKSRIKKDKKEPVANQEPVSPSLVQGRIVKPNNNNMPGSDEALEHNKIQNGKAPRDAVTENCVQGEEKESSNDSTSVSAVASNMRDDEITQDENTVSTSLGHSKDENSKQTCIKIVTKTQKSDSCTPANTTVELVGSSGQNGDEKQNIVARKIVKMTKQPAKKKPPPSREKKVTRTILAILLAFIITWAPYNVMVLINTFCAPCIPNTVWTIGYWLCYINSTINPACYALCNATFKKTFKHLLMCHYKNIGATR
Outline: (§1)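 Porcine ventricular membranes (sucrose homogenate, 80000g pellet in 50 mM Tris-HCl pH 7.4) preincubated 30 min with 0.2 nM [3H]NMS in 3 mM MgHPO4/50 mM Tris-HCl, pH 7.3, 37 °C; dissociation started with 1 μM atropine plus compound. Residual binding at 4 min (two-point) gave k-1; sigmoid fit yielded EC50 and slope; filtration, scintillation; n=3-5.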

[2] = target: T2, Muscarinic acetylcholine receptor M2 (Sus scrofa) (UniProt P06199); assay: Hill coefficient, slope factors of reduction in dissociation rate of [3H]NMS from M2 receptor of pig heart; outline: as §1
T2 sequence (whole entry): T1 sequence (P06199 whole entry)

[3] = Partition coefficient (logP); type: physicochemical; conditions: octanol/water
Outline: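 Compound at 5×10^-5 M in octanol-saturated Na2HPO4 buffer pH 7.4, absorbance at 290 nm; 0.7 mL shaken 2 h with equal volume buffer-saturated octanol, centrifuged, aqueous absorbance remeasured; partition coefficient and log P from absorbance difference.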

SMILES: Clc1cccc(Cl)c1CO/N=C/c1cc[n+](CCCc2ccccc2)cc1
- logP [3]: 0.5
- EC50 [1]: 9.4 µM
- nH [2]: 1.2

SMILES: CC[N+](CC)(CC)CCC[n+]1ccc(/C=N/OCc2c(Cl)cccc2Cl)cc1
- logP [3]: 1.4
- EC50 [1]: 23 µM
- nH [2]: 0.9

SMILES: CO/N=C/c1cc[n+](CCC[n+]2ccc(/C=N/OC)cc2)cc1
- EC50 [1]: > 1000 µM

SMILES: CCC[n+]1ccc(/C=N/OCc2c(Cl)cccc2Cl)cc1
- logP [3]: 0.6
- EC50 [1]: 26 µM
- nH [2]: 1.2

SMILES: CO/N=C/c1cc[n+](CCC[n+]2ccc(/C=N/OCc3c(Cl)cccc3Cl)cc2)cc1
- logP [3]: -2
- EC50 [1]: 4.5 µM
- nH [2]: 1.2

SMILES: O/N=C/c1cc[n+](CCC[n+]2ccc(/C=N/O)cc2)cc1 [TRIMEDOXIME]
- EC50 [1]: > 1000 µM

SMILES: Clc1cccc(Cl)c1CO/N=C/c1cc[n+](CCC[n+]2ccc(/C=N/OCc3c(Cl)cccc3Cl)cc2)cc1
- logP [3]: 0.6
- EC50 [1]: 4.7 µM
- nH [2]: 1.7

Other lines, results leading:

- EC50 [1]: 21 µM
- nH [2]: 1.2
SMILES: Clc1cccc(Cl)c1CO/N=C/c1cc[n+](CCC[n+]2ccccc2)cc1

- logP [3]: 1.3
- EC50 [1]: 12 µM
- nH [2]: 1.1
SMILES: Cc1cc[n+](CCC[n+]2ccc(/C=N/OCc3c(Cl)cccc3Cl)cc2)cc1

- EC50 [1]: 17 µM
- nH [2]: 1.1
SMILES: N#Cc1cc[n+](CCC[n+]2ccc(/C=N/OCc3c(Cl)cccc3Cl)cc2)cc1

- logP [3]: 0.3
- EC50 [1]: 6 µM
- nH [2]: 1.5
SMILES: COc1ccc(CCC[n+]2ccc(/C=N/OCc3c(Cl)cccc3Cl)cc2)cc1

- logP [3]: 1.7
- EC50 [1]: 11 µM
- nH [2]: 1.3
SMILES: O/N=C/c1cc[n+](CCC[n+]2ccc(/C=N/OCc3c(Cl)cccc3Cl)cc2)cc1

- logP [3]: 1.7
- EC50 [1]: 25 µM
- nH [2]: 1.5 and 1.3
SMILES: C[N+](C)(C)CCC[n+]1ccc(/C=N/OCc2c(Cl)cccc2Cl)cc1

- logP [3]: 1.5
- EC50 [1]: 4.2 µM
- nH [2]: 1.3
SMILES: CN(C)c1cc[n+](CCC[n+]2ccc(/C=N/OCc3c(Cl)cccc3Cl)cc2)cc1
